Test results as given in ChEMBL document CHEMBL2029233, “Des-acyl ghrelin fragments and analogues promote survival of pancreatic β-cells and human pancreatic islets and prevent diabetes in streptozotocin-treated rats” (2012).
The source made the active and inactive calls. The rule behind the calls is not given here.

Columns and labels:
Pancreatic islet [1] = assay: Cytoprotective activity in human pancreatic islet cells assessed as inhibition of IFN-gamma/TNFalpha/IL1beta-induced cell death at 10 nM after 24 hrs by MTT assay relative to control; assay type: functional
How it was run: (§1)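 Human donor islets (purity >70%, 25/well) serum-starved 24 h, then 24 h serum-free with peptide (1–100 nM), alone or with IFN-γ 100 ng/mL, TNF-α 200 ng/mL, IL-1β 10 ng/mL. MTT 1 mg/mL ~1 h, DMSO, A570. Percent of serum-free or cytokine control. ≥3 experiments in quadruplicate.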

Pancreatic islet [2] = assay: Cytoprotective activity in human pancreatic islet cells assessed as inhibition of serum starvation-induced cell death at 10 nM after 24 hrs by MTT assay relative to control; assay type: functional; how it was run: as §1
HIT-T15 [3] = assay: Cytoprotective activity in hamster HIT-T15 cells assessed as inhibition of serum starvation-induced cell death after 24 hrs by MTT assay relative to control; assay type: functional, cell-based; conditions: Mesocricetus auratus
How it was run: (§2)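 Viability by MTT in HIT-T15 cells seeded at 5×10^3/well, serum-starved 24 h, then 24 h more in serum-free medium with peptide (1–100 nM). MTT 1 mg/mL ~1 h, DMSO solubilization, absorbance 570 nm. Expressed as percent of serum-free control. Mean ± SE, ≥3 experiments in quadruplicate.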

EPC [4] = assay: Cytoprotective activity in human EPC assessed as decrease in H2O2-induced senescence associated beta-galactosidase positive cells at 1 uM after 24 hrs; assay type: functional
How it was run: (§3)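 EPCs given test peptides (1 μM or 10 μM) with or without H₂O₂ for 24 h. Cells then fixed in 2% paraformaldehyde for 3 min and stained 24 h at 37 °C with X-gal solution. SA-β-gal-positive cells counted out of 100 at 20× by three investigators.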

Rattus norvegicus [5] = assay: Antidiabetic activity in neonatal Sprague-Dawley rat assessed as inhibition of STZ-induced decrease in pancreatic insulin level at 30 nmol/kg, […] measured after 70 days by RIA relative to control; assay type: functional, organism-based
Pancreatic islet [6] = assay: Cytoprotective activity in human pancreatic islet cells assessed as inhibition of IFN-gamma/TNFalpha/IL1beta-induced cell death at 1 nM after 24 hrs by MTT assay relative to control; assay type: functional; how it was run: as §1
HIT-T15 [7] = assay: Antiapoptotic activity in hamster HIT-T15 cells assessed as reduction in IFN-gamma/TNFalpha/IL1beta-induced apoptosis at 100 nM after 24 hrs by Hoechst staining relative to control; assay type: functional, cell-based; conditions: Mesocricetus auratus
How it was run: (§4)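 HIT-T15 cells serum-starved 24 h, then 24 h in serum-free medium with IFN-γ 100 ng/mL, TNF-α 200 ng/mL, IL-1β 10 ng/mL plus peptide. Cells pooled with floating cells, formaldehyde-fixed, ethanol-stored, stained with 10 μg/mL Hoechst 33258. Condensed/fragmented nuclei counted, 500 nuclei in duplicate, n = 3. Reported as percent apoptotic cells.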

Rattus norvegicus [8] = assay: Antidiabetic activity in neonatal Sprague-Dawley rat assessed as inhibition of STZ-induced mortality at 30 nmol/kg, sc administered on day 2 post STZ-challenge measured on day 9 (reference value: 52%); assay type: functional; set-up: scale not given: the % may be the effect or the level left
HIT-T15 [9] = assay: Antiapoptotic activity in hamster HIT-T15 cells assessed as reduction in IFN-gamma/TNFalpha/IL1beta-induced apoptosis at 1 nM after 24 hrs by Hoechst staining relative to control; assay type: functional, cell-based; conditions: Mesocricetus auratus; how it was run: as §4
Pancreatic islet [10] = assay: Cytoprotective activity in human pancreatic islet cells assessed as inhibition of serum starvation-induced cell death at 10 to 100 nM after 72 hrs by MTT assay relative to control; assay type: functional
How it was run: (§5)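 Human donor islets (>70% purity, 25/well) held 72 h in serum-free medium with peptide, alone or with IFN-γ/TNF-α/IL-1β at 5 ng/mL each. Viability by MTT (1 mg/mL ~1 h, DMSO, 570 nm). Mean ± SE of ≥3 experiments in quadruplicate.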

Rattus norvegicus [11] = assay: Antidiabetic activity in neonatal Sprague-Dawley rat assessed as decrease in STZ-induced plasma glucose level at 30 nmol/kg, sc administered from day 2 to day 9 post STZ-challenge measured after 70 days by colorimetry relative to control; assay type: functional, organism-based
How it was run: (§6)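 Neonatal rats given STZ 100 mg/kg ip in citrate buffer (pH 4.5) on day 1 of birth, then peptide 30 or 100 nmol/kg sc twice daily, days 2–8. Controls received citrate buffer. Killed at day 70. Glucose measured colorimetrically in nonfasted plasma. Plasma and pancreatic (80 mg) insulin measured by RIA. n = 11–21 per group.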

Pancreatic islet [12] = assay: Cytoprotective activity in human pancreatic islet cells assessed as inhibition of serum starvation-induced cell death at 1 nM after 24 hrs by MTT assay relative to control; assay type: functional; how it was run: as §1
Pancreatic islet [13] = assay: Cytoprotective activity in human pancreatic islet cells assessed as inhibition of serum starvation-induced cell death at 100 nM after 24 hrs by MTT assay relative to control; assay type: functional; how it was run: as §1
HIT-T15 [14] = assay: Cytoprotective activity in hamster HIT-T15 cells assessed as inhibition of IFN-gamma/TNFalpha/IL1beta-induced cell death at 1 to 100 nM after 24 hrs by MTT assay relative to control; assay type: functional, cell-based; conditions: Mesocricetus auratus
How it was run: (§7)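 HIT-T15 cells (5×10^3/well) serum-starved 24 h, then 24 h serum-free with IFN-γ 100 ng/mL, TNF-α 200 ng/mL, IL-1β 10 ng/mL plus peptide (1–100 nM). MTT 1 mg/mL ~1 h, formazan dissolved in DMSO, A570. Reported as percent of cytokine control. Mean ± SE of ≥3 experiments in quadruplicate.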

HIT-T15 [15] = assay: Antiapoptotic activity in hamster HIT-T15 cells assessed as reduction in IFN-gamma/TNFalpha/IL1beta-induced apoptosis at 10 nM after 24 hrs by Hoechst staining relative to control; assay type: functional, cell-based; conditions: Mesocricetus auratus; how it was run: as §4
Rattus norvegicus [16] = assay: Antidiabetic activity in neonatal Sprague-Dawley rat assessed as inhibition of STZ-induced decrease in plasma insulin level at 30 nmol/kg, sc administered from day 2 to day 9 post STZ-challenge measured after 70 days by RIA relative to control; assay type: functional, organism-based; how it was run: as §6
HIT-T15 [17] = assay: Cytoprotective activity in hamster HIT-T15 cells assessed as inhibition of IFN-gamma/TNFalpha/IL1beta-induced cell death after 24 hrs by MTT assay relative to control; assay type: functional, cell-based; conditions: Mesocricetus auratus; how it was run: as §7
Pancreatic islet [18] = assay: Cytoprotective activity in human pancreatic islet cells assessed as inhibition of IFN-gamma/TNFalpha/IL1beta-induced cell death at 10 to 100 nM after 72 hrs by MTT assay relative to control; assay type: functional; how it was run: as §5
HIT-T15 [19] = assay: Cytoprotective activity in hamster HIT-T15 cells assessed as inhibition of serum starvation-induced cell death at 1 to 100 nM after 24 hrs by MTT assay relative to control; assay type: functional, cell-based; conditions: Mesocricetus auratus; how it was run: as §2
Pancreatic islet [20] = assay: Cytoprotective activity in human pancreatic islet cells assessed as inhibition of IFN-gamma/TNFalpha/IL1beta-induced cell death at 100 nM after 24 hrs by MTT assay relative to control; assay type: functional; how it was run: as §1
EPC [21] = assay: Cytoprotective activity in human EPC assessed as decrease in H2O2-induced ROS production after 2 hrs by DCF-DA flow cytometry assay; assay type: functional
How it was run: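 Human EPCs from peripheral blood mononuclear cells, cultured 21 days on collagen I in EGM-2. ROS measured by flow cytometry using DCF-DA (0.5 μM final) after 2 h of treatment. H₂O₂ 150 μM as positive control.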

[22] = target: Ras-related C3 botulinum toxin substrate 1 (Homo sapiens) (UniProt P63000); assay: Inhibition of Rac1 activation
EPC [23] = assay: Cytoprotective activity in human EPC assessed as decrease in H2O2-induced senescence associated beta-galactosidase positive cells at 10 uM after 24 hrs; assay type: functional; how it was run: as §3
Rattus norvegicus [24] = assay: Antidiabetic activity in neonatal Sprague-Dawley rat assessed as inhibition of STZ-induced decrease in plasma insulin level at 100 nmol/kg, […] post STZ-challenge measured after 70 days by RIA by relative to control; assay type: functional, organism-based
Rattus norvegicus [25] = assay: Antidiabetic activity in neonatal Sprague-Dawley rat assessed as decrease in STZ-induced plasma glucose level at 100 nmol/kg, sc administered from day 2 to day 9 post STZ-challenge measured after 70 days by colorimetry by relative to control; assay type: functional, organism-based; how it was run: as §6
Rattus norvegicus [26] = assay: Antidiabetic activity in neonatal Sprague-Dawley rat assessed as inhibition of STZ-induced mortality at 100 nmol/kg, sc administered on day 2 post STZ-challenge measured on day 9 (reference value: 52%); assay type: functional; set-up: scale not given: the % may be the effect or the level left
Rattus norvegicus [27] = assay: Antidiabetic activity in neonatal Sprague-Dawley rat assessed as inhibition of STZ-induced decrease in pancreatic insulin level at 100 nmol/kg, sc administered from day 2 to day 9 post STZ-challenge measured after 70 days by RIA by relative to control; assay type: functional, organism-based; how it was run: as §6

| Compound | Activity (HIT-T15 [3]) | Activity (Rattus norvegicus [5]) | Activity (HIT-T15 [7]) | Activity (Rattus norvegicus [8]) [%] | Activity (HIT-T15 [9]) | Activity (Pancreatic islet [10]) | Activity (Rattus norvegicus [11]) | Activity (HIT-T15 [14]) | Activity (HIT-T15 [15]) | Activity (Rattus norvegicus [16]) | Activity (HIT-T15 [17]) | Activity (Pancreatic islet [18]) | Activity (HIT-T15 [19]) | Activity (EPC [21]) | other results |
| --- | --- | --- | --- | --- | --- | --- | --- | --- | --- | --- | --- | --- | --- | --- | --- |
| CC(C)C[C@H](NC(=O)[C@H](CCCCN)NC(=O)[C@H](C)NC(=O)[C@@H]1CCCN1C(=O)[C@@H]1CCCN1C(=O)[C@H](CCCCN)NC(=O)[C@H](CCCCN)NC(=O)[C@H](CO)NC(=O)[C@H](CCC(=O)O)NC(=O)[C@H](CCCCN)NC(=O)[C@H](CCCNC(=N)N)NC(=O)[C@H](CCC(N)=O)NC(=O)[C@H](CCC(N)=O)NC(=O)[C@@H](NC(=O)[C@H](CCCNC(=N)N)NC(=O)[C@H](CCC(N)=O)NC(=O)[C@H](Cc1cnc[nH]1)NC(=O)[C@H](CCC(=O)O)NC(=O)[C@@H]1CCCN1C(=O)[C@H](CO)NC(=O)[C@H](CC(C)C)NC(=O)[C@H](Cc1ccccc1)NC(=O)[C@H](CO)NC(=O)[C@H](CO)NC(=O)CN)C(C)C)C(=O)N[C@@H](CCC(N)=O)C(=O)N1CCC[C@H]1C(=O)N[C@@H](CCCNC(=N)N)C(=O)O | Dose-dependent effect | Active | Active | 72 | Active | Active | Active | Active | Active | Active | Dose-dependent effect | Active | Active | Active | Activity (Pancreatic islet [1]): Active; Activity (Pancreatic islet [2]): Active; Activity (EPC [4]): Active; Activity (Pancreatic islet [6]): Active; Activity (Pancreatic islet [12]): inactive; Activity (Pancreatic islet [13]): Active; Activity (Pancreatic islet [20]): Active |
| CC(C)[C@H](NC(=O)[C@H](CCCNC(=N)N)NC(=O)[C@H](CCC(N)=O)NC(=O)[C@H](Cc1cnc[nH]1)NC(=O)[C@H](CCC(=O)O)NC(=O)[C@@H]1CCCN1C(=O)[C@@H](N)CO)C(=O)N[C@@H](CCC(N)=O)C(N)=O | Dose-dependent effect | Active | Active | 71 | Active | Active | Active | Active | Active | Active | Dose-dependent effect | Active | Active | Active | inhibition [22]: Active; Activity (EPC [23]): Active; Activity (Rattus norvegicus [24]): Active; Activity (Rattus norvegicus [25]): Active; Activity (Rattus norvegicus [26]): 89%; Activity (Rattus norvegicus [27]): Active |
